EBI2 block: EBI2 receptor antagonists, beta-arrestin recruitment, primary screen, cell-based, luminescence, 7a,25-OHC stimulation, uHTS; 7a,25-OHC stimulated; inhibition, % at 5 µM; actives 0.81% (n = 360,000); in the data active = inhibition above about 38%;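 also: enzyme fragment complementation signal reports receptor beta-arrestin coupling in cells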
HTR2A ag: mouse Htr2a agonists via beta-arrestin recruitment, primary screen, cell-based, luminescence; 5-hydroxytryptamine receptor 2A (Mus musculus), P35363; CHO-K1 mHTR2A beta-arrestin complementation; percent of 30 µM serotonin response; activation, % at 7.6 µM; actives 0.66% (n = 360,000); AID 624169, 2012;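 active = activation above a run cutoff, the mean activation of all tested compounds plus 3 SD, cut at about 14% in these data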
CCR6 antagonist: CCR6 receptor antagonists, primary screen, cell-based, CHO-K1, luminescence, beta-arrestin, uHTS; C-C chemokine receptor type 6 (Homo sapiens), P51684; CHO-K1 CCR6 PathHunter beta-arrestin, CCL20-stimulated; inhibition, % at 20 µM; actives 0.49% (n = 340,000); AID 493098, 2011;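 active = compounds whose inhibition of the agonist-driven luminescence signal at 20 µM reaches about 50%, limit read from the data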;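 also: cells stimulated with CCL20 at 14 nM final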
APJ antag: antagonists of human apelin receptor APJ, primary screen, CHO-K1 cells, beta-arrestin complementation, luminescence; P35414; actives 0.32% (n = 330,000); inhibition, % at 20 µM; AID 2521, 2010;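 active = inhibition above about 40% at 20 µM, limit read from the data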;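 also: cells challenged with 10 nM apelin-13 agonist together with compound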
APJ agonist: agonists of human apelin receptor APJ, primary screen, CHO-K1 cells, PathHunter beta-arrestin, luminescence; P35414; AID 2520, 2010; activation, % at 20 µM; 0% DMSO wells, 100% apelin; actives 0.11% (n = 330,000);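 active = activation more than six SD over the plate average, tested at 20 µM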
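Test system – PathHunter CHO-K1 APJ (AGTRL-1) beta-arrestin reporter cells · Input – 1000 cells/well · Compound – single test compound dose, 20 µM final, 1% DMSO · Times – compound stimulation 90 min at 25 °C, detection 60 min · Technique – beta-gal luminescence · Read-out basis – APJ–arrestin association signal · Control set – negative DMSO alone, positive Apelin-13 at 10 nM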
CXCR6 block: CXCR6 receptor inhibitors, primary screen, cell-based, beta-arrestin, luminescence, CHO-K1 PathHunter, 1536-well; C-X-C chemokine receptor type 6 (Homo sapiens), O00574; actives 0.36% (n = 360,000); inhibition, % at 20 µM; in the data active = inhibition above about 34%, passing the limit was not always enough;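 also: antagonist mode with CXCL16 agonist at 10 nM final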
Target sequence (O00574 whole entry, looked up): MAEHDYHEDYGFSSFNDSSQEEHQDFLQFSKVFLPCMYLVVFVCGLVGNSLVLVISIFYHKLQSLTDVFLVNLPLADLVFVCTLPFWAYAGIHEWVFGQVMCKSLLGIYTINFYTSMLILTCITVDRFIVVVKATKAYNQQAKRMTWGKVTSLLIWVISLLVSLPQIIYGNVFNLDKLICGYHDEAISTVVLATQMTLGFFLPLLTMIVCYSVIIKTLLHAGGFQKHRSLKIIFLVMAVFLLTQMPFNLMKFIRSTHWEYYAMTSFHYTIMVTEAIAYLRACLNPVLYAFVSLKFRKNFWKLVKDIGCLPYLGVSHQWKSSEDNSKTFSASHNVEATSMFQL
CXCR6 antag conf: CXCR6 receptor antagonists, confirmation, cell-based, single concentration, beta-arrestin, luminescence. shares compounds with CXCR6 block. CHO-K1 CXCR6 PathHunter beta-arrestin. inhibition, % at 20 µM. actives 65% (n = 700). AID 602409, 2012;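 active = mean inhibition over four retests above 40%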;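 also: receptor stimulated with 10 nM CXCL16 agonist; beta-galactosidase fragment complementation upon beta-arrestin recruitment to receptor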
Each line names hits and unclear results; the compound was inactive in the other large screens (follow-up assays come after a bar, where shown). Rows were chosen to be rich in hits. Some 2.1% of all compounds tested hit in one or more screens of this group.

C=CCOc1ccc(C=NNc2ccc(S(=O)(=O)Nc3ccccc3C(=O)O)cc2[N+](=O)[O-])cc1OC	CXCR6 block 50 (no result: CCR6 antagonist) | CXCR6 antag conf 44
CCCCCOC(=O)C1=C(C)NC(=O)NC1c1ccc(OC)cc1 (centres undefined)	none
Cc1nn2c(NCc3ccccn3)cc(C(C)C)nc2c1-c1ccccc1	CCR6 antagonist 52, CXCR6 block 49 | CXCR6 antag conf inactive
NC(=O)C1Cc2ccccc2CN1C(=O)c1cc(C2CC2)nn1-c1ccccc1 (centres undefined)	none
COc1ccc(NC(=O)C2C(c3ccc4c(c3)OCO4)=Nc3ccccc3N2C(C)=O)cc1 (centres undefined)	none (no result: CCR6 antagonist, APJ antag, APJ agonist, CXCR6 block)
C[C@@H](O)CC(=O)O	none
CC(Oc1cccc(Br)c1)C(=O)NNC(=O)c1ccccn1 (centres undefined)	CXCR6 block 52 | CXCR6 antag conf 56
Cc1ccc(SCC(=O)Nc2ccc(N3CCN(C)CC3)c(F)c2)c(C)c1	none
CC(CN1CCCC1)OC(=O)c1ccc(Cl)cc1 (centres undefined)	CXCR6 block 84 | CXCR6 antag conf inactive
CC(C)c1nc(C(=O)N2CCCC(N3CCN(c4cccc(Cl)c4)CC3)C2)cs1 (centres undefined)	none
CC1CCCCC12NC(=O)N(CC(=O)NCc1ccco1)C2=O (centres undefined)	none
Cn1cnc([N+](=O)[O-])c1S(=O)(=O)c1ccc(Cl)cc1	CXCR6 block 42 (no result: APJ antag, APJ agonist) | CXCR6 antag conf 69
O=C(O)CCNS(=O)(=O)c1cccc2nsnc12	none
O=S(=O)(c1ccc(-c2ccon2)s1)N1CCN(c2ccncc2)CC1	none (no result: EBI2 block, HTR2A ag, CXCR6 block)
CC1=C(CO)C(=O)OC([C@@H](C)C2CC[C@H]3C4C[C@H]5O[C@]56[C@@H](O)C=CC(=O)[C@]6(C)C4CC[C@]23C)C1 (some centres undefined)	EBI2 block 55, CXCR6 block 44 (no result: APJ antag, APJ agonist) | CXCR6 antag conf 48
CCc1ccc2c(c1)/C(=C/C(=O)c1cccs1)C(=O)N2	EBI2 block 67, CXCR6 block 41 | CXCR6 antag conf inactive
O=Cc1c[nH]c2ncccc12	none
CCCOc1ccc(C(=O)NNC(=S)NC(=O)c2cccs2)cc1	CCR6 antagonist 64, CXCR6 block 53 | CXCR6 antag conf inactive
COc1cc([N+](=O)[O-])c2ncsc2c1	none
CCCOc1ccc(C(=O)NNC(=S)NC(=O)c2ccccc2)cc1	CCR6 antagonist 65, CXCR6 block 47 | CXCR6 antag conf inactive
CC1Cc2ccccc2N1C(=S)NC(=O)c1cccc(Br)c1 (centres undefined)	CXCR6 block 48 (no result: CCR6 antagonist) | CXCR6 antag conf 65
COc1cccc(N2CCN(Cc3cccnc3)CC2)c1	none
COc1cccc(-c2csc(N3CCN(C(=O)Nc4ccccc4OC)CC3)n2)c1	CXCR6 block 68 | CXCR6 antag conf inactive
CCCCOc1ccc(C(=O)NNC(=S)NC(=O)CC)cc1	CCR6 antagonist 68, CXCR6 block 57 (no result: APJ antag, APJ agonist) | CXCR6 antag conf 67
O=C(CCCc1nc(-c2ccc(Cl)cc2)no1)NC1CCCC1	none
CCC(C)c1ccc(O)c(NC(=S)NC(=O)c2cccs2)c1 (centres undefined)	CXCR6 block 59 (no result: CCR6 antagonist, APJ antag, APJ agonist) | CXCR6 antag conf 64
CCCCc1c(Cc2ccccc2)ncn1CCc1ccccc1OC	CXCR6 block 38 (no result: CCR6 antagonist, APJ antag, APJ agonist) | CXCR6 antag conf inactive
CC(C)CN1C(=O)C(=Nc2cccnc2)c2ccccc21	CXCR6 block 43 | CXCR6 antag conf inactive
Cc1ccc(NC(=S)Nc2ccc(F)cc2)c(C)c1	none
COc1ccc(N(CC(=O)NC2CCCC2)S(=O)(=O)c2c(C)[nH]c(=O)[nH]c2=O)cc1	CXCR6 block 35 | CXCR6 antag conf inactive
O=C1c2cccc3c([N+](=O)[O-])ccc(c23)C(=O)N1Cc1cccnc1	CXCR6 block 60 (no result: CCR6 antagonist, APJ antag, APJ agonist) | CXCR6 antag conf 65

Screening results as filed in PubChem.
